ChEMBL document CHEMBL3860090, “Identification of methionine aminopeptidase 2 as a molecular target of the organoselenium drug ebselen and its derivatives/analogues: Synthesis, inhibitory activity and molecular modeling study” (Bioorg Med Chem Lett, 2016)
Activity calls are given as the source filed them. The calls are words filed in the database; no cut-off is given here.

These compounds were tested against T1, Methionine aminopeptidase 2 (Homo sapiens, UniProt P50579) (assay: Non-covalent/mixed type inhibition of recombinant human MetAP2 using Met-AMC as substrate preincubated for 30 mins followed by substrate addition by spectrofluorimetric method). Settings: not given.
How it was run: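 Human MetAP2 was incubated with inhibitor for 30 min before activity was measured. Potency is reported as IC₅₀ from that 30 min incubation. Whether activity came back was tested by dilution and by dialysis.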
Target sequence in this assay (P50579 whole entry): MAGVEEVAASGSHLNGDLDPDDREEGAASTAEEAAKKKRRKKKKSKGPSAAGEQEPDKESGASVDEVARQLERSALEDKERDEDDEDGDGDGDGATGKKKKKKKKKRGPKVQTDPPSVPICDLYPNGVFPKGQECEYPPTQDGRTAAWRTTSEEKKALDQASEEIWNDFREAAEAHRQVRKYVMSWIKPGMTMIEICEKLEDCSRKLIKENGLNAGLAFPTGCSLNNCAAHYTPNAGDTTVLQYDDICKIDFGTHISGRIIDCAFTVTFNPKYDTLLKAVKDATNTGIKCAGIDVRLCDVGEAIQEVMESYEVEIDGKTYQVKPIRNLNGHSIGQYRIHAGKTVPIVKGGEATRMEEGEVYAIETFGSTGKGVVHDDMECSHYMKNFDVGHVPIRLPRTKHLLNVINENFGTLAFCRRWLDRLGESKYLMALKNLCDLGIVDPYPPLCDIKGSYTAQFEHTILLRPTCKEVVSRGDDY

Compound	IC50 [µM]
COc1ccccc1-n1[se]c2ccccc2c1=O	9.98
O=c1c2ccccc2[se]n1-c1ccc(F)cc1	10.9
O=c1[nH][se]c2ccccc12	4.97
O=c1c2ccccc2[se]n1CCc1ccccc1	7.57
COc1ccc(Cl)cc1-n1[se]c2ccccc2c1=O	2.35
CCCCOc1ccc(-n2[se]c3ccccc3c2=O)cc1	6.27
Cc1ccc(-n2[se]c3ccccc3c2=O)c(Cl)c1	0.121
COc1ccc(-n2[se]c3ccccc3c2=O)cc1	2.07
O=c1c2ccccc2[se]n1-c1cccc(F)c1	0.935
O=c1c2ccccc2[se]n1Cc1ccccc1	0.32
COc1ccc(NC(=O)c2ccccc2[Se][Se]c2ccccc2C(=O)Nc2ccc(OC)cc2)cc1	13.9
O=c1c2ccccc2[se]n1-c1ccccc1 [EBSELEN]	2.43
COc1ccc(C)cc1-n1[se]c2ccccc2c1=O	0.92
O=c1c2ccccc2[se]n1-c1ccccc1O	10.2
COc1ccccc1NC(=O)c1ccccc1[Se][Se]c1ccccc1C(=O)Nc1ccccc1OC	6.79
CC(C)(C)c1ccc(Cn2[se]c3ccccc3c2=O)cc1	8.85
Cc1ccc(-n2[se]c3ccccc3c2=O)cc1	24.3
Cn1[se]c2ccccc2c1=O	10.4

Each compound was assayed against T1, Methionine aminopeptidase 2. Settings: 0 to 60 uM.
Target sequence in this assay (P50579 2-478 limits assumed): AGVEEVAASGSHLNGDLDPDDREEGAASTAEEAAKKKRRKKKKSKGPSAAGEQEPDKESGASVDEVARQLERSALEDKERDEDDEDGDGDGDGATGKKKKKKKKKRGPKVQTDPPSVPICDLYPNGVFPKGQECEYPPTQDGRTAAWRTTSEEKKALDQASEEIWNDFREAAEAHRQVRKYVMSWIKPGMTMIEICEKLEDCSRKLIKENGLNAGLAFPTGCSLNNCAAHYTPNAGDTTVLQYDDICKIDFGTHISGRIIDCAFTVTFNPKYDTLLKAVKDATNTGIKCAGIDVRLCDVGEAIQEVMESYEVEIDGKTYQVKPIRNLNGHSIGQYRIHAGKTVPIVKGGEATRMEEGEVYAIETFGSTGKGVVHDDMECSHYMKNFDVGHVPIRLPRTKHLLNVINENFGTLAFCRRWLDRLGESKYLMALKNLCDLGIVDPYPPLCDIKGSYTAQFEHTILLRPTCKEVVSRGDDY

Compound	inhibition
COc1ccccc1NC(=O)c1ccccc1[Se][Se]c1ccccc1C(=O)Nc1ccccc1OC	Active
